The source of these data is ChEMBL document CHEMBL5236549, “Discovery of 2-Sulfinyl-Diazabicyclooctane Derivatives, Potential Oral β-Lactamase Inhibitors for Infections Caused by Serine β-Lactamase-Producing Enterobacterales” (J Med Chem, 2021).

Test [1] can be described thus: Inhibition of bacterial beta-lactamase KPC-2 using nitrocefin as substrate incubated for 20 mins. The arrangement: species or system Bacteria. Put shortly: (§1)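 Nitrocefin hydrolysis read by absorbance. Enzyme titrated to give about 0.2 absorbance change over the no-enzyme control. Enzyme added to nitrocefin (final 50 μg/mL) plus inhibitor, no preincubation, read after 20 min at 35 °C. IC50 is 50% reduction of hydrolysis. N = 1.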

A short description of test [2]: Inhibition of bacterial beta-lactamase CMY-2 using nitrocefin as substrate incubated for 20 mins. The arrangement: species or system Bacteria. Put shortly: as §1
Test [3] is described as follows: Inhibition of bacterial beta-lactamase OXA-48 using nitrocefin as substrate incubated for 20 mins. Also noted: species or system Bacteria. Put shortly: as §1
Test [4] relates to Escherichia coli. The test is described as follows: Antibacterial activity against Escherichia coli ATCC SR34100 assessed as reduction in bacterial growth by measuring minimum […] concentration incubated for 16 to 24 hrs by CLSI based two-fold serial dilution method. The format is functional. The note with it: time 16-24 hrs. An outline of the steps:
(§2)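 MPC₁ by broth microdilution: twofold serial dilutions of inhibitor in cation-adjusted Mueller Hinton broth containing ceftibuten at 1 μg/mL. Inoculum about 5 × 10⁴ cfu/well final, set from OD625. Incubation at 35 °C for 16−20 h. […] N = 1.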

The test system of test [5] is Escherichia coli. The test is described as follows: Antibacterial activity against Escherichia coli ATCC SR09613 assessed as reduction in bacterial growth by measuring minimum […] concentration incubated for 16 to 24 hrs by CLSI based two-fold serial dilution method. The format is functional. The note with it: time 16-24 hrs. An outline of the steps:
as §2

In test [6] the test system is Klebsiella pneumoniae. The test is described as follows: Antibacterial activity against Klebsiella pneumoniae ATCC SR201218 assessed as reduction in bacterial growth by measuring minimum […] concentration incubated for 16 to 24 hrs by CLSI based two-fold serial dilution method. The format is functional. The note with it: time 16-24 hrs. Put shortly:
as §2

The test system of test [7] is Enterobacter cloacae. The test is described as follows: Antibacterial activity against Enterobacter cloacae SR200030 assessed as inhibition of bacterial growth incubated for 16 to 24 hrs by CLSI based two-fold serial dilution method. The note with it: time 16-24 hrs. It counts as functional. Put shortly:
(§3)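 CLSI broth microdilution in cation-adjusted Mueller Hinton broth, twofold serial dilutions, about 5 × 10⁴ cfu/well from OD625, 35 °C for 16−20 h. MIC is the lowest concentration with no visible growth.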

Test [8] has as its system Klebsiella pneumoniae. The test is described as follows: Antibacterial activity against Klebsiella pneumoniae SR100758 assessed as inhibition of bacterial growth incubated for 16 to 24 hrs by CLSI based two-fold serial dilution method. It counts as functional. The note with it: time 16-24 hrs. An outline of the steps: as §3
The test system of test [9] is Klebsiella pneumoniae. The test is described as follows: Antibacterial activity against Klebsiella pneumoniae SR200263 assessed as inhibition of bacterial growth incubated for 16 to 24 hrs by CLSI based two-fold serial dilution method. It counts as functional. The note with it: time 16-24 hrs. Put shortly: as §3
For test [10], the system named is Klebsiella pneumoniae. The test is described as follows: Antibacterial activity against Klebsiella pneumoniae SR200487 assessed as inhibition of bacterial growth incubated for 16 to 24 hrs by CLSI based two-fold serial dilution method. The format is functional. The settings on record: time 16-24 hrs. Put shortly:
as §3

The test system of test [11] is Enterobacter cloacae. The test is described as follows: Antibacterial activity against Enterobacter cloacae SR200030 assessed as reduction in bacterial growth by measuring minimum […] concentration incubated for 16 to 24 hrs by CLSI based two-fold serial dilution method. It counts as functional. The settings on record: time 16-24 hrs. Put shortly: (§4)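 Inhibitor twofold serially diluted in cation-adjusted Mueller Hinton broth containing ceftibuten 1 μg/mL. About 5 × 10⁴ cfu/well, 35 °C for 16−20 h. […] N = 1.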

In test [12] the test system is Klebsiella pneumoniae. The test is described as follows: Antibacterial activity against Klebsiella pneumoniae SR100758 assessed as reduction in bacterial growth by measuring minimum […] concentration incubated for 16 to 24 hrs by CLSI based two-fold serial dilution method. The format is functional. The note with it: time 16-24 hrs. An outline of the steps: as §4

Test [13] concerns Klebsiella pneumoniae. The test is described as follows: Antibacterial activity against Klebsiella pneumoniae SR201325 assessed as reduction in bacterial growth by measuring minimum […] concentration incubated for 16 to 24 hrs by CLSI based two-fold serial dilution method. The settings on record: time 16-24 hrs. It counts as functional. Put shortly: as §4
Test [14] has as its system Enterobacter cloacae. The test is described as follows: Antibacterial activity against Enterobacter cloacae SR36276 assessed as inhibition of bacterial growth incubated for 16 to 20 hrs by CLSI based two-fold serial dilution method.
Test [15] has as its system Escherichia coli. The test is described as follows: Antibacterial activity against Escherichia coli ATCC SR34100 assessed as inhibition of bacterial growth incubated for 16 to 20 hrs by CLSI based two-fold serial dilution method.
In test [16] the test system is Escherichia coli. The test is described as follows: Antibacterial activity against Escherichia coli ATCC SR09613 assessed as inhibition of bacterial growth incubated for 16 to 20 hrs by CLSI based two-fold serial dilution method.
The test system of test [17] is Enterobacter cloacae. The test is described as follows: Antibacterial activity against Enterobacter cloacae SR100108 assessed as inhibition of bacterial growth incubated for 16 to 20 hrs by CLSI based two-fold serial dilution method.
Test [18] has as its system Klebsiella pneumoniae. The test is described as follows: Antibacterial activity against Klebsiella pneumoniae SR09635 assessed as inhibition of bacterial growth incubated for 16 to 20 hrs by CLSI based two-fold serial dilution method.
The test system of test [19] is Klebsiella pneumoniae. The test is described as follows: Antibacterial activity against Klebsiella pneumoniae SR09603 assessed as inhibition of bacterial growth incubated for 16 to 20 hrs by CLSI based two-fold serial dilution method.
The subject of test [20] is Klebsiella pneumoniae. The test is described as follows: Antibacterial activity against Klebsiella pneumoniae SR201325 assessed as inhibition of bacterial growth incubated for 16 to 20 hrs by CLSI based two-fold serial dilution method.
Test [21] relates to Klebsiella pneumoniae. The test is described as follows: Antibacterial activity against Klebsiella pneumoniae ATCC BAA1705 assessed as inhibition of bacterial growth incubated for 16 to 20 hrs by CLSI based two-fold serial dilution method.
For test [22], the system named is Klebsiella pneumoniae. The test is described as follows: Antibacterial activity against Klebsiella pneumoniae ATCC SR201218 assessed as inhibition of bacterial growth incubated for 16 to 20 hrs by CLSI based two-fold serial dilution method.
Test [23] concerns Enterobacter cloacae. The test is described as follows: Antibacterial activity against Enterobacter cloacae SR36276 assessed as reduction in bacterial growth by measuring minimum […] concentration incubated for 16 to 20 hrs by CLSI based two-fold serial dilution method. The note with it: time 16-20 hrs.
The test system of test [24] is Enterobacter cloacae. The test is described as follows: Antibacterial activity against Enterobacter cloacae SR100108 assessed as reduction in bacterial growth by measuring minimum […] concentration incubated for 16 to 20 hrs by CLSI based two-fold serial dilution method. The note with it: time 16-20 hrs.
The test system of test [25] is Klebsiella pneumoniae. The test is described as follows: Antibacterial activity against Klebsiella pneumoniae SR09635 assessed as reduction in bacterial growth by measuring minimum […] concentration incubated for 16 to 20 hrs by CLSI based two-fold serial dilution method. The settings on record: time 16-20 hrs.
Test [26] relates to Klebsiella pneumoniae. The test is described as follows: Antibacterial activity against Klebsiella pneumoniae SR09603 assessed as reduction in bacterial growth by measuring minimum […] concentration incubated for 16 to 20 hrs by CLSI based two-fold serial dilution method. The note with it: time 16-20 hrs.
The test system of test [27] is Klebsiella pneumoniae. The test is described as follows: Antibacterial activity against Klebsiella pneumoniae SR200263 assessed as reduction in bacterial growth by measuring minimum […] concentration incubated for 16 to 20 hrs by CLSI based two-fold serial dilution method. The settings on record: time 16-20 hrs.
Test [28] deals with Klebsiella pneumoniae. The test is described as follows: Antibacterial activity against Klebsiella pneumoniae SR200487 assessed as reduction in bacterial growth by measuring minimum […] concentration incubated for 16 to 20 hrs by CLSI based two-fold serial dilution method. The settings on record: time 16-20 hrs.
Test [29] relates to Klebsiella pneumoniae. The test is described as follows: Antibacterial activity against Klebsiella pneumoniae ATCC BAA1705 assessed as reduction in bacterial growth by measuring minimum potentiating concentration incubated for 16 to 20 hrs by CLSI based two-fold serial dilution method. The note with it: time 16-20 hrs.
Test [30] deals with Escherichia coli. The test is described as follows: Antibacterial activity against Escherichia coli assessed as inhibition of bacterial growth incubated for 16 to 24 hrs by CLSI based two-fold serial dilution method. It counts as functional. The note with it: time 16-24 hrs. An outline of the steps: (§5)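 CLSI broth microdilution with twofold serial dilutions in cation-adjusted Mueller Hinton broth. Inoculum set from OD625 to about 5 × 10⁴ cfu/well final. Plates incubated at 35 °C for 16−20 h. MIC is the lowest concentration with no growth visible to the unaided eye.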

Test [31] has as its system Escherichia coli. The test is described as follows: Antibacterial activity against Escherichia coli expressing KPC-2 assessed as inhibition of bacterial growth incubated for 16 to 24 hrs by CLSI based two-fold serial dilution method. It counts as functional. The settings on record: time 16-24 hrs. Put shortly:
as §5

For test [32], the system named is Escherichia coli. The test is described as follows: Antibacterial activity against Escherichia coli expressing CTX-M-15 assessed as inhibition of bacterial growth incubated for 16 to 24 hrs by CLSI based two-fold serial dilution method. The format is functional. The note with it: time 16-24 hrs. Put shortly:
as §5

In test [33] the test system is Escherichia coli. The test is described as follows: Antibacterial activity against Escherichia coli expressing CMY-2 assessed as inhibition of bacterial growth incubated for 16 to 24 hrs by CLSI based two-fold serial dilution method. It counts as functional. The note with it: time 16-24 hrs. An outline of the steps: as §5
Test [34] has as its system Escherichia coli. The test is described as follows: Antibacterial activity against Escherichia coli expressing OXA-48 assessed as inhibition of bacterial growth incubated for 16 to 24 hrs by CLSI based two-fold serial dilution method. It counts as functional. The note with it: time 16-24 hrs. An outline of the steps:
as §5

Test [35] concerns Klebsiella pneumoniae. The test is described as follows: Antibacterial activity in ICR mouse infected with Klebsiella pneumoniae SR08667 assessed as reduction in bacterial colony forming units at 30 mg/kg,po administered upto 48 hrs after infection. It counts as functional, organism-based. An outline of the steps: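 Urinary tract infection model in 5-week-old female ICR mice, N = 5 per arm. 1.2 × 10⁶ CFU given transurethrally, urethra tied for 4 h. Oral dosing at 4, 8, 28 and 32 h post-infection in 0.5% methylcellulose: ceftibuten 30 mg/kg alone, ceftibuten 10 mg/kg plus prodrug 3, 10 or 30 mg/kg, or both at 30 mg/kg. Kidneys homogenized at 4 or 48 h and plated on modified Drigalski agar. Read-out is change in log CFU/kidney versus untreated controls at treatment start.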

≈ marks a conversion by molar mass, not a printed value. Calls of active or inactive are those of the source. The rule behind the calls is not given here. Some results are limits rather than exact numbers.

With `NC(=O)[C@@H]1CC[C@@H]2CN1C(=O)N2OS(=O)(=O)O` [AVIBACTAM], the 50% inhibitory concentration (IC50) in test [1] turned out to be 72 nM; in test [2], 59 nM; in [3] it was 5.7 µM. In addition, the MPC was found to be 0.125 µg/mL in test [4]; 0.5 µg/mL in test [5]; 1 µg/mL in test [6]; 16 µg/mL in test [11]; 2 µg/mL in [12]; 2 µg/mL in [13]. The MPC in test [23] turned out to be 4 µg/mL; in test [24], 8 µg/mL; in test [25], 0.5 µg/mL; in [26], 8 µg/mL; in test [27], 0.063 µg/mL; in [28], 4 µg/mL. Further, the MPC in test [29] is 0.125 µg/mL. For the same compound, the MIC in [7] is 32 µg/mL (≈ 121 µM); in test [8], above 32 µg/mL; in test [9], above 32 µg/mL; in test [10], above 32 µg/mL; in test [14], 32 µg/mL (≈ 121 µM); in [15], 16 µg/mL (≈ 60.3 µM). For the same compound, the MIC is 16 µg/mL (≈ 60.3 µM) in test [16]; 32 µg/mL (≈ 121 µM) in test [17]; above 32 µg/mL in [18]; above 32 µg/mL in [19]; 32 µg/mL (≈ 121 µM) in [20]; 32 µg/mL (≈ 121 µM) in test [21]. In test [22], the MIC is above 32 µg/mL.
Consider `Nc1nc(/C(=C/CC(=O)O)C(=O)N[C@@H]2C(=O)N3C(C(=O)O)=CCS[C@H]23)cs1` [CEFTIBUTEN], for which the MIC is above 32 µg/mL in test [30]; 16 µg/mL (≈ 39 µM) in [31]; 32 µg/mL (≈ 78 µM) in test [32]; above 32 µg/mL in test [33]; above 32 µg/mL in test [34]; above 32 µg/mL in test [7]. Besides, the MIC in test [8], in test [9], in test [10], in test [14], in test [17] and in [18] was above 32 µg/mL in each case. Besides, the MIC in [19] and in test [20] was above 32 µg/mL each time. Also, the result in test [35] was inactive.

For orientation: IC50 means the concentration at which inhibition is half-maximal. Low readings indicate inhibition by little substance, high ones a need for much substance. As usually defined, the MIC is the lowest concentration found to suppress growth.
